SMARCA2 activ: SMARCA2 function activation, primary screen; actives 1% (n = 370,000); AID 652017; activation, % at 9.1 µM; MG213 cells, MMTV-luciferase reporter, dexamethasone, overnight; in the data active means activation above about 7.8%;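 further: 0% = vehicle wells and 100% = reference activator wells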
SR-BI DiI-HDL act: SR-BI HDL lipid transfer activation; CHO ldlA[mSR-BI] cells, DiI-HDL uptake fluorescence, 3 h; 100 = double the neutral-control signal; activation, % at 12.5 µM; actives 0.096% (n = 320,000); AID 504775;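 active means mean replicate activation of at least 60% and every replicate at or above 60%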;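 further: 0% = median plate neutral-control signal and 100% = twice that signal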
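Assay system: LDL receptor-deficient CHO ldlA cells overexpressing murine SR-BI / Medium: BSA-supplemented, HEPES-buffered Ham's F12, pH 7.4 / Probe or stimulus: DiI-labelled HDL at 10 µg/mL final / Timing: compound with DiI-HDL co-incubation, 3 h at 37 °C / Technique: bottom-read cell fluorescence after medium removal, ex 550/em 595 nm / Measure: HDL uptake via cellular fluorescence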
H9c2 TAG inh: reduces triacylglycerol accumulation in H9c2 cells; actives 0.66% (n = 230,000); AID 651582; inhibition, % at 12.5 µM; Nile Red lipid (TAG) fluorescence; cells loaded with 200 µM oleic acid;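 active means pattern-corrected inhibition of lipid staining of at least 50% with the nuclear-stain viability signal not falling by more than 50%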;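 further: 0% = DMSO wells and 100% = triacsin C control wells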
Vif inh: blocks HIV Vif function; HEK293T cells, Vif self-association by quenched fluorescence, imaging, 24 h; inhibition, % at 7.49 µM; actives 0.35% (n = 340,000); in the data active means inhibition above about 50%, passing the limit was not always enough
SR-BI DiI inh: blocks mouse SR-BI lipid uptake from DiI-HDL | ldlA[mSR-BI] CHO cells, DiI-HDL uptake fluorescence, 3 h | inhibition, % at 12.5 µM | AID 488896 | actives 0.96% (n = 320,000);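 active means mean replicate inhibition of at least 70% and a set share of replicates each scoring 70 or more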;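 further: 0% = median of neutral control wells and 100% = median of positive control wells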
Target sequence (Q61009 whole entry, looked up): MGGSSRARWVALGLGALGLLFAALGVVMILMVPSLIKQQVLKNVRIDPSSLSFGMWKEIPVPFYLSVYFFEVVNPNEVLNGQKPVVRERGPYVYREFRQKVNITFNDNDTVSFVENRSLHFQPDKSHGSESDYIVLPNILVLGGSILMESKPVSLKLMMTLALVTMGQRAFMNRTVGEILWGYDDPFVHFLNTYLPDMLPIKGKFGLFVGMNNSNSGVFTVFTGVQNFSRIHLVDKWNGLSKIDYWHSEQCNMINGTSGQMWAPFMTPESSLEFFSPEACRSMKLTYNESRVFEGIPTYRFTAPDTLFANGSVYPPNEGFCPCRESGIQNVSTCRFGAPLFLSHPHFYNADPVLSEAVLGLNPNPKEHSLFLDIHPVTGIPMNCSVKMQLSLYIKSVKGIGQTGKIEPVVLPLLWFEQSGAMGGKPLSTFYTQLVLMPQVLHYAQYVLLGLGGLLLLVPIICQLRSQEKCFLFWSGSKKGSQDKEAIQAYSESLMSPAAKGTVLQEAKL
Numbers without * were called inactive; i = inactive; ? = inconclusive; . = no result given. Most compounds without a hit are left out; they make up all but 2.5% or so of the library.

SMILES	SMARCA2 activ	SR-BI DiI-HDL act	H9c2 TAG inh	Vif inh	SR-BI DiI inh
Cc1ccc(C2(c3ccccc3)NC(=O)N(CC(=O)NC3CCCCC3)C2=O)cc1C (stereo unspecified)	-3	-6	11	-7	6
C(=N\c1c(-c2ccccc2)nc2n1CCS2)/c1ccccc1	-2	-34	17	-9	34
Cc1cc(C)c2nc3sc(C(=O)N4CCOCC4)c(N)c3cc2c1	6	.	44	67*	.
CCOc1ccc(CCNC(=O)c2ccc(C)c(S(=O)(=O)N3CCOCC3)c2)cc1OCC	-4	-60	36	-12	60
O=C(N/N=C/c1cccn1-c1ccc([N+](=O)[O-])cc1)c1cccnc1	-4	-89	-12	-2	89*
O=[N+]([O-])c1ccccc1N/N=C/c1ccccc1	2	3	.	-5	-3
CC1=CC(C)(C)N(S(=O)(=O)c2ccc(F)cc2)c2ccccc21	-3	-2	.	-15	2
O=C(c1ccc(S(=O)(=O)NCc2ccco2)cc1)N1CCCC1	-1	1	-4	5	-1
C#CCN1CC(COCCCC)Oc2cccc(F)c2S1(=O)=O (stereo unspecified)	-3	.	.	.	.
CC1(C)CC2(CC(c3cccs3)c3cc(Cl)c(O)cc3O2)NC(=S)N1 (stereo unspecified)	-2	-90	-15	0	90*
O=C(Nc1ccc(Cl)c(Cl)c1)Nc1ccc(N2CCCC2)c(S(=O)(=O)Nc2ccccc2Cl)c1	-11	-86	-4	-24	86*
COc1ccccc1CNC(=O)C[C@H]1CC[C@H]2[C@@H](COc3ccc(NC(=O)Nc4ccccc4)cc3C(=O)N2C)O1	-4	.	.	.	.
C=CCn1c(SCc2ccc(C#N)cc2)nnc1-c1ccco1	-4	.	.	.	.
OCCCNc1cc(-c2ccnc(Nc3cccc(Cl)c3)n2)ccn1	-7	-82	90*	-12	82*
C/C(=N\NC(=O)c1c([N+](=O)[O-])c(C)nn1C)c1ccc(NC(=O)C2CCCC2)cc1	-2	-19	28	64*	19
COc1ccc(C(=O)N2CCCc3ccccc32)cc1OC	2	-83	.	-5	83*
OCCCCc1nccc2c1[nH]c1ccccc12	4	538*	.	-1	i
CCCCC1OC23CCCCC2C(C#N)(C(=N)O3)C1(C#N)C#N (stereo unspecified)	-2	81*	-1	2	-81
CCOC(=O)/C(=C\c1ccc(OC(F)F)cc1)C1=Nn2c(nnc2-c2ccc(Cl)cc2)SC1	.	-89	99	3	89*
COc1c(/C=N/NC(=O)[C@H]2C[C@@H]2c2ccccc2)c(CCN(C)C(C)=O)cc2c1OCO2	2	.	0	-10	.
CCOc1ccccc1N1CCN(C2=C(NS(=O)(=O)c3cccs3)C(=O)c3ccccc3C2=O)CC1	-4	-81	43	-5	81*
O=C(C[C@H]1C[C@H](C(=O)N2CCCCC2)[C@@]2(CCc3ccccc3)c3[nH]c4ccc(Cl)cc4c3CCN2C1=O)NCc1ccco1	2	2	35	-11	-2
CN(C)c1nc(=NCc2cccs2)ss1	13*	-6	-12	2	6
FC(F)(F)Oc1cccc(Cn2ccc3ccc(-c4ccc5ccn(Cc6cccc(OC(F)(F)F)c6)c5c4)cc32)c1	-1	.	.	.	.
Cc1c(C)n(C)c2ccc(C(=O)Nc3cccc4ccccc34)cc12	2	-81	43	-8	81*
SMILES	SMARCA2 activ	SR-BI DiI-HDL act	H9c2 TAG inh	Vif inh	SR-BI DiI inh
CCOC(=O)c1c(C)[nH]c(C(=O)COC(=O)/C=C/c2ccc3c(c2)OCO3)c1C	-2	14	.	-7	-14
COC(CNC(=O)C1CCN(C(=O)c2cc3oc(C)cc3n2Cc2c(F)cccc2Cl)CC1)OC	2	5	.	55*	-5
O=C(/C=C/c1ccco1)NC1=NCCS1	4	11	.	-11	-11
COc1cc(/C=N/NC(N)=S)ccc1OC(=O)c1ccc(C)cc1	-3	-74	39	-1	74*
CCOc1ccc(C(=O)Nc2nc3ccccc3[nH]2)cc1OCC	-2	-81	10	-9	81*
Cc1ccc(C(=O)N2CCN(c3ccc(NC(=O)c4cc(C)cc(C)c4)cc3)CC2)cc1	1	-30	9	-6	30
Nc1ccn([C@@H]2O[C@H](C(=O)N[C@H](Cc3ccccc3)C(=O)N3CCC(F)(F)CC3)[C@@H](O)[C@H]2O)c(=O)n1	3	.	.	.	.
CCCCn1c(N)c(N(CCOC)C(=O)C(C)Oc2ccc(Cl)cc2)c(=O)[nH]c1=O (stereo unspecified)	-1	31	-11	5	-31
COC(=O)[C@]12C[C@H](CC(=O)NCc3cccc4ccccc34)C(=O)N(CCC3=CCCCC3)C1=C[C@H](C(C)(C)C)O[C@@H]2C	-1	.	.	.	.
C[C@H](CO)N1C[C@H](C)[C@H](CN(C)C(=O)Nc2ccc(F)cc2)Oc2ncc(Br)cc2C1=O	5	.	.	.	.
CCOC(=O)N[C@@H](Cc1cccnc1)C(=O)N1CCC[C@H]1C(=O)NCCc1ccccc1Cl	5	.	.	.	.
COc1ccc(C2=Nn3c(nnc3-c3ccc(OC)cc3)SC2)cc1	6	-72	.	66*	?
O=C(Nc1cccc([N+](=O)[O-])c1)c1cc2ccccc2cc1O	-10	-129	24	-23	129*
COc1cc(OC)cc(C(=O)Nc2cccc(N3CCCC3)c2)c1	0	-87	.	10	87*
C/C(=N\Nc1nc(C)cc(-c2ccccc2)n1)c1ccc(O)cc1	-1	-54	39	-5	54
Cc1ccc(CN2CCCCC(NC(=O)c3ccc(Br)cc3)C2=O)cc1 (stereo unspecified)	-2	.	.	.	.
COc1ccc(-c2cc(NC=O)c3ncc(-c4ccc(C(C)=O)cc4)n3c2)cc1OC	7.9*	.	24	-4	.
COc1ccc(C(=O)Nc2sc3c(c2C#N)CCN(C(C)=O)C3)cc1	-3	-76	9	-11	76*
CN(C)S(=O)(=O)c1cccc(C(=O)N/N=C\c2ccc(-c3ccccn3)cc2)c1	-2	.	.	.	.
COc1cc(/C=N/NC(=O)c2cc(C)oc2C)ccc1OCc1ccccc1	0	-79	.	-8	79*
NS(=O)(=O)c1ccc2nc(NC(=O)Nc3ccccc3F)sc2c1	4	-9	.	2	9
O=C(Nc1ccc(Cl)c(Cl)c1)N1CCSCC1	4	320*	7	3	-320
COCCC1CCCCN1Cc1cn(-c2ccccc2)nc1-c1ccc2c(c1)OCO2 (stereo unspecified)	-1	.	3	-15	.
COc1cc(C(=O)Oc2ccccc2/C=N/NC(=O)c2ccc(C)c(Cl)c2)cc(OC)c1OC	-2	-115	.	4	115*
CC(C)(C)c1ccc(OCc2ccc(C(=O)N/N=C/c3ccc(O)c(O)c3)cc2)cc1	-2	-107	24	3	107*
C=CCN1C(=O)/C(=C/c2ccc(-c3ccc(F)cc3)o2)SC1=S	0	-48	-12	82*	48

Assay outcomes as filed in PubChem BioAssay.
